# Experimental data taken from ChEMBL document CHEMBL3751743, “Synthesis and anti-cancer screening of novel heterocyclic-(2H)-1,2,3-triazoles as potential anti-cancer agents” (Medchemcomm, 2015).
# Tests used:
# [1] = Cytotoxicity against human DU145 cells after 48 hrs by SRB assay; format: functional; details: DU-145, 48 h
# How it was run: (§1)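 NCI-60 five-dose screen: compounds dissolved in DMSO/H2O, tested at five 10-fold dilutions (10^-4 to 10^-8 M) for 48 h. Growth measured by sulforhodamine B optical density at time zero and after 48 h drug or vehicle exposure. Percentage growth calculated relative to control. GI50 is the molar concentration giving 50% reduction in net cell growth versus day-0 cell numbers.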
# MCF7 = assay: Cytotoxicity against human MCF7 cells after 48 hrs by SRB assay; format: functional; details: MCF7, 48 h; how it was run: as §1
# MDA-MB-231 = assay: Cytotoxicity against human MDA-MB-231 cells after 48 hrs by SRB assay; format: functional; details: MDA-MB-231, 48 h; how it was run: as §1
# [2] = Cytotoxicity against human Hs 578T cells after 48 hrs by SRB assay; format: functional; how it was run: as §1
# [3] = Cytotoxicity against human BT549 cells after 48 hrs by SRB assay; format: functional; details: BT-549, 48 h; how it was run: as §1
# T47D = assay: Cytotoxicity against human T47D cells after 48 hrs by SRB assay; format: functional
# How it was run: (§2)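 NCI-60 five-dose screen. Compounds dissolved in DMSO/H2O and tested at five 10-fold dilutions (10^-4 to 10^-8 M) for 48 h. Growth read by sulforhodamine B optical density at time zero and after 48 h of exposure to compound or vehicle. Percent growth calculated against control. GI50 is the molar concentration giving 50% reduction in net cell growth relative to cell number on day 0.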
# MDA-MB-468 = assay: Cytotoxicity against human MDA-MB-468 cells after 48 hrs by SRB assay; format: functional; details: MDA-MB-468, 48 h; how it was run: as §1
# Tubulin = Tubulin (Sus scrofa, UniProt P02554+P02550); assay: Inhibition of porcine brain tubulin polymerization by spectrophotometric analysis
# How it was run: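 Tubulin at 4 mg/mL in cold 80 mM PIPES pH 6.9 with 2 mM MgCl2, 0.5 mM EGTA, GTP and 10% glycerol. Compound (added as 10x stock in 50% DMSO) or DMSO was preincubated 2 min at 37 °C in a prewarmed plate. Cold tubulin was then added, and polymerization at 37 °C was followed by A340 over time. Dose-response, mean ± s.d., n=3.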
# CCRF-CEM = assay: Cytotoxicity against human CCRF-CEM cells after 48 hrs by SRB assay; format: functional; how it was run: as §1
# [4] = Cytotoxicity against human HL-60(TB) cells after 48 hrs by SRB assay; format: functional; details: HL-60, 48 h; how it was run: as §1
# K562 = assay: Cytotoxicity against human K562 cells after 48 hrs by SRB assay; format: functional; details: K562, 48 h; how it was run: as §1
# [5] = Cytotoxicity against human MOLT4 cells after 48 hrs by SRB assay; format: functional; details: MOLT-4, 48 h; how it was run: as §1
# [6] = Cytotoxicity against human RPMI8226 cells after 48 hrs by SRB assay; format: functional; details: RPMI-8226, 48 h; how it was run: as §1
# SR = assay: Cytotoxicity against human SR cells after 48 hrs by SRB assay; format: functional; how it was run: as §1
# A549 = assay: Cytotoxicity against human A549 cells after 48 hrs by SRB assay; format: functional; details: A549, 48 h; how it was run: as §1
# [7] = Cytotoxicity against human HOP92 cells after 48 hrs by SRB assay; format: functional; details: HOP-92, 48 h; how it was run: as §1
# NCI-H226 = assay: Cytotoxicity against human NCI-H226 cells after 48 hrs by SRB assay; format: functional; details: NCI-H226, 48 h; how it was run: as §1
# NCI-H23 = assay: Cytotoxicity against human NCI-H23 cells after 48 hrs by SRB assay; format: functional; details: NCI-H23, 48 h; how it was run: as §1
# NCI-H460 = assay: Cytotoxicity against human NCI-H460 cells after 48 hrs by SRB assay; format: functional; details: NCI-H460, 48 h; how it was run: as §1
# NCI-H522 = assay: Cytotoxicity against human NCI-H522 cells after 48 hrs by SRB assay; format: functional; details: NCI-H522, 48 h; how it was run: as §1
# [8] = Cytotoxicity against human COLO205 cells after 48 hrs by SRB assay; format: functional; details: COLO 205, 48 h; how it was run: as §1
# [9] = Cytotoxicity against human HCC2998 cells after 48 hrs by SRB assay; format: functional; details: HCC 2998, 48 h; how it was run: as §1
# [10] = Cytotoxicity against human HCT116 cells after 48 hrs by SRB assay; format: functional; details: HCT-116, 48 h; how it was run: as §1
# [11] = Cytotoxicity against human HCT15 cells after 48 hrs by SRB assay; format: functional; details: HCT-15, 48 h; how it was run: as §1
# HT-29 = assay: Cytotoxicity against human HT-29 cells after 48 hrs by SRB assay; format: functional; details: HT-29, 48 h; how it was run: as §1
# KM12 = assay: Cytotoxicity against human KM12 cells after 48 hrs by SRB assay; format: functional; details: KM12, 48 h; how it was run: as §1
# [12] = Cytotoxicity against human SW620 cells after 48 hrs by SRB assay; format: functional; details: SW-620, 48 h; how it was run: as §1
# [13] = Cytotoxicity against human SF268 cells after 48 hrs by SRB assay; format: functional; details: SF-268, 48 h; how it was run: as §1
# [14] = Cytotoxicity against human SF295 cells after 48 hrs by SRB assay; format: functional; details: SF-295, 48 h; how it was run: as §1
# [15] = Cytotoxicity against human SF539 cells after 48 hrs by SRB assay; format: functional; details: SF-539, 48 h; how it was run: as §1
# [16] = Cytotoxicity against human SNB19 cells after 48 hrs by SRB assay; format: functional; details: SNB-19, 48 h; how it was run: as §1
# [17] = Cytotoxicity against human SNB75 cells after 48 hrs by SRB assay; format: functional; details: SNB-75, 48 h; how it was run: as §1
# U-251 = assay: Cytotoxicity against human U251 cells after 48 hrs by SRB assay; format: functional; details: U-251, 48 h; how it was run: as §2
# [18] = Cytotoxicity against human LOXIMVI cells after 48 hrs by SRB assay; format: functional; details: LOX IMVI; how it was run: as §1
# M14 = assay: Cytotoxicity against human M14 cells after 48 hrs by SRB assay; format: functional; details: M14, 48 h; how it was run: as §1
# MDA-MB-435 = assay: Cytotoxicity against human MDA-MB-435 cells after 48 hrs by SRB assay; format: functional; details: MDA-MB-435, 48 h; how it was run: as §1
# SK-MEL-2 = assay: Cytotoxicity against human SK-MEL-2 cells after 48 hrs by SRB assay; format: functional; details: SK-MEL-2, 48 h; how it was run: as §1
# SK-MEL-5 = assay: Cytotoxicity against human SK-MEL-5 cells after 48 hrs by SRB assay; format: functional; details: SK-MEL-5, 48 h; how it was run: as §1
# [19] = Cytotoxicity against human UACC257 cells after 48 hrs by SRB assay; format: functional; details: UACC-257, 48 h; how it was run: as §2
# [20] = Cytotoxicity against human UACC62 cells after 48 hrs by SRB assay; format: functional; details: UACC-62, 48 h; how it was run: as §2
# [21] = Cytotoxicity against human OVCAR3 cells after 48 hrs by SRB assay; format: functional; details: OVCAR-3, 48 h; how it was run: as §1
# [22] = Cytotoxicity against human OVCAR4 cells after 48 hrs by SRB assay; format: functional; details: OVCAR-4, 48 h; how it was run: as §1
# [23] = Cytotoxicity against human OVCAR5 cells after 48 hrs by SRB assay; format: functional; details: OVCAR-5, 48 h; how it was run: as §1
# [24] = Cytotoxicity against human OVCAR8 cells after 48 hrs by SRB assay; format: functional; details: OVCAR-8, 48 h; how it was run: as §1
# [25] = Cytotoxicity against human NCI-ADR-RES cells after 48 hrs by SRB assay; format: functional; how it was run: as §1
# [26] = Cytotoxicity against human SKOV3 cells after 48 hrs by SRB assay; format: functional; details: SK-OV-3, 48 h; how it was run: as §1
# 786-0 = assay: Cytotoxicity against human 786-0 cells after 48 hrs by SRB assay; format: functional; details: 786-0, 48 h; how it was run: as §1
# A498 = assay: Cytotoxicity against human A498 cells after 48 hrs by SRB assay; format: functional; details: A498, 48 h; how it was run: as §1
# ACHN = assay: Cytotoxicity against human ACHN cells after 48 hrs by SRB assay; format: functional; how it was run: as §1
# [27] = Cytotoxicity against human Caki1 cells after 48 hrs by SRB assay; format: functional; details: CAKI-1, 48 h; how it was run: as §1
# [28] = Cytotoxicity against human RXF393 cells after 48 hrs by SRB assay; format: functional; details: RXF 393, 48 h; how it was run: as §1
# SN12C = assay: Cytotoxicity against human SN12C cells after 48 hrs by SRB assay; format: functional; how it was run: as §1
# [29] = Cytotoxicity against human TK10 cells after 48 hrs by SRB assay; format: functional; details: TK-10, 48 h; how it was run: as §2
# [30] = Cytotoxicity against human UO31 cells after 48 hrs by SRB assay; format: functional; details: UO-31, 48 h; how it was run: as §2
# [31] = Cytotoxicity against human PC3 cells after 48 hrs by SRB assay; format: functional; details: PC-3, 48 h; how it was run: as §1
smiles,measurement,setting,value
COc1cc(OC)cc(-c2n[nH]nc2-c2c[nH]c3ccccc23)c1,GI50,[1],75 nM
same,GI50,MCF7,29 nM
same,GI50,MDA-MB-231,76 nM
same,GI50,[2],31 nM
same,GI50,[3],17 nM
same,GI50,T47D,44 nM
same,GI50,MDA-MB-468,37 nM
same,IC50,Tubulin,13500 nM
same,GI50,CCRF-CEM,37 nM
same,GI50,[4],33 nM
same,GI50,K562,31 nM
same,GI50,[5],63 nM
same,GI50,[6],53 nM
same,GI50,SR,47 nM
same,GI50,A549,88 nM
same,GI50,[7],29 nM
same,GI50,NCI-H226,75 nM
same,GI50,NCI-H23,124 nM
same,GI50,NCI-H460,38 nM
same,GI50,NCI-H522,13 nM
same,GI50,[8],35 nM
same,GI50,[9],251 nM
same,GI50,[10],31 nM
same,GI50,[11],31 nM
same,GI50,HT-29,31 nM
same,GI50,KM12,45 nM
same,GI50,[12],35 nM
same,GI50,[13],67 nM
same,GI50,[14],26 nM
same,GI50,[15],24 nM
same,GI50,[16],56 nM
same,GI50,[17],25 nM
same,GI50,U-251,54 nM
same,GI50,[18],55 nM
same,GI50,M14,31 nM
same,GI50,MDA-MB-435,10 nM
same,GI50,SK-MEL-2,31 nM
same,GI50,SK-MEL-5,34 nM
same,GI50,[19],> 100000 nM
same,GI50,[20],34 nM
same,GI50,[21],28 nM
same,GI50,[22],2670 nM
same,GI50,[23],416 nM
same,GI50,[24],70 nM
same,GI50,[25],30 nM
same,GI50,[26],34 nM
same,GI50,786-0,30 nM
same,GI50,A498,33 nM
same,GI50,ACHN,45 nM
same,GI50,[27],38 nM
same,GI50,[28],52 nM
same,GI50,SN12C,69 nM
same,GI50,[29],83 nM
same,GI50,[30],62 nM
same,GI50,[31],38 nM
